Assays:
[1] = test system: Mus musculus; experiment: Percentage efficacy to normalize the blood glucose levels to that of normal mouse in ob/ob mouse after 3 days and 8 hours of 100 mg/kg dose administration; Nonsignificant; format: functional, organism-based; set-up: dose 100 mg/kg
Summary of the method: (§1)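 Adult male C57BL ob/ob mice, n = 6/group, matched on day-0 blood glucose; non-diabetic animals (<150 mg/dL basal) excluded. Oral dosing each morning days 1-3 in 0.5% CMC with 0.2% Tween-80. Tail-nick blood glucose by YSI analyzer. % efficacy = {1 − ([glc]cpd − 100)/([glc]veh − 100)} × 100. Significance by t-test vs vehicle, p < 0.05.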

[2] = test system: Mus musculus; experiment: Percentage efficacy to normalize the blood glucose levels to that of normal mouse in ob/ob mouse after 3 days and 4 hours of 100 mg/kg dose administration; Nonsignificant; format: functional, organism-based; set-up: dose 100 mg/kg; summary of the method: as §1
[3] = test system: Mus musculus; experiment: Percentage efficacy to normalize the blood glucose levels to that of normal mouse in ob/ob mouse after 3 days and 8 hours of 100 mg/kg dose administration.; format: functional; summary of the method: as §1
[4] = test system: Mus musculus; experiment: Percentage efficacy to normalize the blood glucose levels to that of normal mouse in ob/ob mouse after 3 days and 8 hours of 300 mg/kg dose administration.; format: functional; summary of the method: as §1
[5] = test system: Mus musculus; experiment: Percentage efficacy to normalize the blood glucose levels to that of normal mouse in ob/ob mouse after 3 days and 4 hours of 300 mg/kg dose administration.; format: functional; summary of the method: as §1
[6] = test system: Mus musculus; experiment: Percentage efficacy to normalize the blood glucose levels to that of normal mouse in ob/ob mouse after 3 days and 4 hours of 100 mg/kg dose administration.; format: functional; summary of the method: as §1
[7] = test system: Mus musculus; experiment: Percentage efficacy to normalize the blood glucose levels to that of normal mouse in ob/ob mouse after 3 days and 4 hours of 30 mg/kg dose administration.; format: functional; summary of the method: as §1
[8] = organism: Mus musculus; experiment: Effective dose for glucose lowering in ob/ob mice; format: functional
Summary of the method: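 ob/ob mice, once-daily oral dosing for 3 days in 0.5% CMC/0.2% Tween-80, or in 40% microemulsion (Cremophor RH40, corn oil-monoglyceride, propylene glycol, ethanol) where stated; tail-nick blood glucose. % efficacy computed as below at selected doses; ED50 from sigmoidal fit of dose-response curve.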

[9] = test system: Mus musculus; experiment: Percentage efficacy to normalize the blood glucose levels to that of normal mouse in ob/ob mouse after 3 days and 8 hours of 30 mg/kg dose administration.; format: functional; summary of the method: as §1
[10] = test system: Mus musculus; experiment: Percentage efficacy to normalize the blood glucose levels to that of normal mouse in ob/ob mouse after 3 days and 4 hours of 300 mg/kg dose administration; Nonsignificant; format: functional, organism-based; set-up: dose 300 mg/kg; summary of the method: as §1
[11] = test system: Mus musculus; experiment: Percentage efficacy to normalize the blood glucose levels to that of normal mouse in ob/ob mouse after 3 days and 8 hours of 300 mg/kg dose administration; Nonsignificant; format: functional, organism-based; set-up: dose 300 mg/kg; summary of the method: as §1
[12] = test system: Mus musculus; experiment: Percentage efficacy to normalize the blood glucose levels to that of normal mouse in ob/ob mouse after 3 days and 4 hours of 30 mg/kg dose administration; Nonsignificant; format: functional, organism-based; set-up: dose 30 mg/kg; summary of the method: as §1

CN(C)C(=O)Cc1cn(-c2cccc(C(F)(F)F)c2)nc1-c1cccc2ccccc12
Efficacy [1]: Not significant | Efficacy [2]: Not significant

CN(C)C(=O)Cc1cn(-c2cccc(C(F)(F)F)c2)nc1-c1ccc(-c2ccc(F)cc2)cc1
Efficacy [2]: Not significant | Efficacy [3]: 81%

Cc1ccc(-c2nn(-c3cccc(C(F)(F)F)c3)cc2CC(=O)N(C)C)cc1
Efficacy [4]: 36% | Efficacy [5]: 58%

CN(C)C(=O)Cc1cn(-c2cccc(C(F)(F)F)c2)nc1-c1ccc2c(c1)Cc1ccccc1-2
Efficacy [6]: 87% | Efficacy [7]: 113% | Efficacy [3]: 57% | ED50 [8]: 0.05 mg/kg/day | Efficacy [9]: 115%

CN(C)C(=O)Cc1cn(-c2cccc(C(F)(F)F)c2)nc1-c1ccc(C(C)(C)C)cc1
Efficacy [1]: Not significant | Efficacy [2]: Not significant

CN(C)C(=O)Cc1cn(-c2cccc(C(F)(F)F)c2)nc1-c1ccc(Cl)cc1
Efficacy [4]: 78% | Efficacy [10]: Not significant

CN(C)C(=O)Cc1cn(-c2cccc(C(F)(F)F)c2)nc1-c1ccc(Cl)c(Cl)c1
Efficacy [4]: 63% | Efficacy [10]: Not significant

CN(C)C(=O)Cc1cn(-c2cccc(C(F)(F)F)c2)nc1-c1ccc(Oc2ccccc2)cc1
Efficacy [1]: Not significant | Efficacy [2]: Not significant

CN(C)C(=O)Cc1cn(-c2cccc(C(F)(F)F)c2)nc1-c1ccc(-c2ccccc2)cc1
Efficacy [6]: 84% | Efficacy [7]: 80% | Efficacy [3]: 69% | ED50 [8]: 1.3 mg/kg/day | Efficacy [9]: 94%

O=C(Cc1cn(-c2cccc(C(F)(F)F)c2)nc1-c1ccc(Cl)c(Cl)c1)Nc1ccccc1
Efficacy [11]: Not significant | Efficacy [10]: Not significant

CN(C)C(=O)Cc1cn(-c2ccc(C(C)(C)C)cc2)nc1-c1ccc(Cl)c(Cl)c1
Efficacy [1]: Not significant | Efficacy [2]: Not significant

CN(C)C(=O)Cc1cn(-c2cccc(C(F)(F)F)c2)nc1-c1ccc2c(c1)C(C)(O)c1ccccc1-2 (centres undefined)
Efficacy [6]: 73% | Efficacy [3]: 64%

O=C(Cc1cn(-c2cccc(C(F)(F)F)c2)nc1-c1ccc(Cl)c(Cl)c1)N1CCN(C(c2ccccc2)c2ccccc2)CC1
Efficacy [2]: Not significant | Efficacy [12]: Not significant | Efficacy [3]: 45% | Efficacy [9]: 48%

CN(C)C(=O)Cc1cn(-c2cccc(C(F)(F)F)c2)nc1-c1ccccc1
Efficacy [4]: 36% | Efficacy [5]: 71%

Cc1cc(C)cc(-n2cc(CC(=O)N(C)C)c(-c3ccc(Cl)c(Cl)c3)n2)c1
Efficacy [11]: Not significant | Efficacy [10]: Not significant

CN(C)C(=O)Cc1cn(-c2cccc(C(F)(F)F)c2)nc1-c1cccc(-c2ccccc2)c1
Efficacy [1]: Not significant | Efficacy [2]: Not significant

O=C(O)Cc1cn(-c2cccc(C(F)(F)F)c2)nc1-c1ccc(Cl)c(Cl)c1
Efficacy [11]: Not significant | Efficacy [10]: Not significant

CN(C)C(=O)Cc1cn(-c2cccc(C(F)(F)F)c2)nc1-c1ccc2c(c1)C(=O)c1ccccc1-2
Efficacy [6]: 107% | Efficacy [3]: 78%

CN(C)C(=O)Cc1cn(-c2cccc(C(F)(F)F)c2)nc1-c1ccc2c(c1)Cc1ccccc1O2
Efficacy [6]: 65% | Efficacy [3]: 96%

CN(C)C(=O)Cc1cn(-c2cccc(C(F)(F)F)c2)nc1-c1ccccc1-c1ccccc1
Efficacy [1]: Not significant | Efficacy [2]: Not significant

CN(C)C(=O)Cc1cn(-c2ccc(Cl)c(Cl)c2)nc1-c1ccc(Cl)c(Cl)c1
Efficacy [4]: 53% | Efficacy [5]: 34%

CN(C)C(=O)Cc1cn(-c2cccc(C(F)(F)F)c2)nc1-c1ccc2oc3ccccc3c2c1
Efficacy [1]: Not significant | Efficacy [2]: Not significant

COc1ccc(-c2nn(-c3cccc(C(F)(F)F)c3)cc2CC(=O)N(C)C)cc1OC
Efficacy [2]: Not significant | Efficacy [3]: 85%

CN(C)C(=O)Cc1cn(-c2cccc(C(F)(F)F)c2)nc1-c1ccc(Cc2ccccc2)cc1
Efficacy [1]: Not significant | Efficacy [2]: Not significant

O=C(Cc1cn(-c2cccc(C(F)(F)F)c2)nc1-c1ccc(Cl)c(Cl)c1)N1CCCC1
Efficacy [4]: 76% | Efficacy [5]: 72%

CN(C)C(=O)Cc1cn(-c2ccc(C(F)(F)F)cc2)nc1-c1ccc(Cl)c(Cl)c1
Efficacy [4]: 37% | Efficacy [5]: 45%

CN(C)C(=O)Cc1cn(-c2cc(C(F)(F)F)cc(C(F)(F)F)c2)nc1-c1ccc(Cl)c(Cl)c1
Efficacy [11]: Not significant | Efficacy [10]: Not significant

CN(C)C(=O)Cc1cn(-c2cccc(C(F)(F)F)c2)nc1-c1ccc2c(c1)CCc1ccccc1-2
Efficacy [6]: 87% | Efficacy [3]: 111%

CN(C)C(=O)Cc1cn(-c2cc(Cl)cc(Cl)c2)nc1-c1ccc(Cl)c(Cl)c1
Efficacy [11]: Not significant | Efficacy [5]: 52%

Cc1cccc(-n2cc(CC(=O)N(C)C)c(-c3ccc(Cl)c(Cl)c3)n2)c1
Efficacy [1]: Not significant | Efficacy [2]: Not significant

O=C(Cc1cn(-c2cccc(C(F)(F)F)c2)nc1-c1ccc(Cl)c(Cl)c1)N(Cc1ccccc1)Cc1ccccc1
Efficacy [6]: 52% | Efficacy [3]: 49%

CN(C(=O)Cc1cn(-c2cccc(C(F)(F)F)c2)nc1-c1ccc(Cl)c(Cl)c1)c1ccccc1
Efficacy [11]: Not significant | Efficacy [5]: 57%

O=C(Cc1cn(-c2cccc(C(F)(F)F)c2)nc1-c1ccc(Cl)c(Cl)c1)N1CCOCC1
Efficacy [11]: Not significant | Efficacy [10]: Not significant

O=C(Cc1cn(-c2cccc(C(F)(F)F)c2)nc1-c1ccc(Cl)c(Cl)c1)N1CCN(c2ccccc2)CC1
Efficacy [2]: Not significant | Efficacy [3]: 42%

CN(C)C(=O)Cc1cn(-c2cccc(C(F)(F)F)c2)nc1-c1ccc2c(c1)C(C)(C)c1ccccc1-2
Efficacy [6]: 67% | Efficacy [3]: 83%

CN(C)C(=O)Cc1cn(-c2cccc(C(F)(F)F)c2)nc1-c1ccc2sc3ccccc3c2c1
Efficacy [1]: Not significant | Efficacy [6]: 59%

O=C(Cc1cn(-c2cccc(F)c2)nc1-c1ccc(Cl)c(Cl)c1)N1CCCC1
Efficacy [4]: 75% | Efficacy [5]: 74%

CONC(=O)Cc1cn(-c2cccc(C(F)(F)F)c2)nc1-c1ccc(Cl)c(Cl)c1
Efficacy [4]: 35% | Efficacy [5]: 48%

COc1ccc(-n2cc(CC(=O)N(C)C)c(-c3ccc(Cl)c(Cl)c3)n2)cc1
Efficacy [4]: 35% | Efficacy [5]: 39%

CN(C)C(=O)Cc1cn(-c2cccc(C(F)(F)F)c2)nc1-c1ccc2c(ccc3ccccc32)c1
Efficacy [6]: 90% | Efficacy [3]: 71%

O=C(Cc1cn(-c2cccc(C(F)(F)F)c2)nc1-c1ccc(Cl)c(Cl)c1)N1CCCCC1
Efficacy [11]: Not significant | Efficacy [10]: Not significant

CN1CCN(C(=O)Cc2cn(-c3cccc(C(F)(F)F)c3)nc2-c2ccc(Cl)c(Cl)c2)CC1
Efficacy [11]: Not significant | Efficacy [5]: 54%

CN(C)C(=O)Cc1cn(-c2ccc(Cl)cc2)nc1-c1ccc(Cl)c(Cl)c1
Efficacy [4]: 52% | Efficacy [5]: 47%

CN(C)C(=O)Cc1cn(-c2cccc(C(F)(F)F)c2)nc1-c1cc2ccccc2c2ccccc12
Efficacy [1]: Not significant | Efficacy [2]: Not significant

CN(C)C(=O)Cc1cn(-c2cccc(C(F)(F)F)c2)nc1-c1ccc2c(c1)Cc1ccccc1C2
Efficacy [6]: 79% | Efficacy [3]: 70%

CN(C)C(=O)Cc1cn(-c2cccc([N+](=O)[O-])c2)nc1-c1ccc(Cl)c(Cl)c1
Efficacy [6]: -72% | Efficacy [3]: -88%

O=C(Cc1cn(-c2cccc(C(F)(F)F)c2)nc1-c1ccc(Cl)c(Cl)c1)NO
Efficacy [11]: Not significant | Efficacy [10]: Not significant

CN(C)C(=O)Cc1cn(-c2cccc(C(F)(F)F)c2)nc1-c1ccc(-c2ccc(-c3ccccc3)cc2)cc1
Efficacy [1]: Not significant | Efficacy [2]: Not significant

CCOC(=O)Cc1cn(-c2cccc(C(F)(F)F)c2)nc1-c1ccc(Cl)c(Cl)c1
Efficacy [11]: Not significant | Efficacy [10]: Not significant

CN(C)C(=O)Cc1cn(-c2ccc(F)cc2)nc1-c1ccc(Cl)c(Cl)c1
Efficacy [4]: 39% | Efficacy [5]: 84%

CN(C)C(=O)Cc1cn(-c2cccc(C(F)(F)F)c2)nc1-c1ccc2ccccc2c1
Efficacy [1]: Not significant | Efficacy [2]: Not significant

CCN(CC)C(=O)Cc1cn(-c2cccc(C(F)(F)F)c2)nc1-c1ccc(Cl)c(Cl)c1
Efficacy [4]: 50% | Efficacy [5]: 45%

CC(=O)OC1c2ccccc2-c2ccc(-c3nn(-c4cccc(C(F)(F)F)c4)cc3CC(=O)N(C)C)cc21 (centres undefined)
Efficacy [6]: 95% | Efficacy [3]: 108%
